Laboratory results from ChEMBL document CHEMBL2021913, “Synthesis and biological evaluation of some novel thiazole substituted benzotriazole derivatives” (2012).
≈ marks a conversion by molar mass, not a printed value. Calls of active or inactive are those of the source. No cut-off for these calls is given here.

Experiments:
Assay type in all cases: functional
Bacillus subtilis [1] = assay: Antimicrobial activity against Bacillus subtilis 2250 at 35 degC after 18 to 24 hrs by NCCLS method based antimicrobial assay
Pseudomonas aeruginosa [2] = assay: Antimicrobial activity against Pseudomonas aeruginosa 2036 at 35 degC after 18 to 24 hrs by NCCLS method based antimicrobial assay; conditions: for MBC: read-out: MBC99.9
Aspergillus niger [3] = assay: Antimicrobial activity against Aspergillus niger 545 at 35 degC after 48 hrs by CLSI method based antimicrobial assay; conditions: for MFC: read-out: MFC99.9
Outline: (§1)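 Broth microdilution following CLSI guidelines over 256 to 1 µg/mL. MIC90 is the lowest concentration completely inhibiting growth. For MFC, 0.1 mL from each tube spread on agar and CFU counted after 48 h at 35 °C; MFC is lowest concentration killing 99.9% of inoculum. MFC/MIC ratio calculated: […], ≤4 as fungicidal.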

Candida albicans [4] = assay: Antimicrobial activity against Candida albicans 3471 at 35 degC after 48 hrs by CLSI method based antimicrobial assay; conditions: for MFC: read-out: MFC99.9; outline: as §1
Aspergillus niger [5] = assay: Ratio of MFC99.9 to MIC90 for Aspergillus niger 545 at 35 degC after 48 hrs by CLSI method based antimicrobial assay; outline: as §1
Candida albicans [6] = assay: Ratio of MFC99.9 to MIC90 for Candida albicans 3471 at 35 degC after 48 hrs by CLSI method based antimicrobial assay; outline: as §1
Staphylococcus aureus [7] = assay: Antimicrobial activity against Staphylococcus aureus 2079 at 128 ug/disc at 35 degC after 24 hrs by agar-well diffusion assay; conditions: for zone of inhibition at 128 µg/disc: Staphylococcus aureus, 2079, 24 h, read-out: DIZ
Outline: (§2)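 Agar-well diffusion: 24 h bacterial cultures adjusted to 0.5 McFarland (1.5 × 10⁸ CFU/mL) and mixed into molten Mueller-Hinton agar before pouring. 6 mm wells punched and each filled with 50 µL of compound stock or control. Plates incubated 35 °C for 24 h. Zone of growth inhibition diameter measured with vernier caliper.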

Bacillus subtilis [8] = assay: Antimicrobial activity against Bacillus subtilis 2250 at 128 ug/disc at 35 degC after 24 hrs by agar-well diffusion assay; outline: as §2
Pseudomonas aeruginosa [9] = assay: Antimicrobial activity against Pseudomonas aeruginosa 2036 at 128 ug/disc at 35 degC after 24 hrs by agar-well diffusion assay; conditions: for zone of inhibition at 128 µg/disc: Pseudomonas aeruginosa, 2036, 24 h, read-out: DIZ; outline: as §2
Aspergillus niger [10] = assay: Antimicrobial activity against Aspergillus niger 545 at 128 ug/disc at 37 degC after 24 to 72 hrs by agar-well diffusion assay; conditions: read-out: DIZ
Outline: (§3)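 Potato dextrose agar base plates overlaid with seeded agar cooled to 40 °C and inoculated with spores from 10-day cultures, final 1 × 10⁶ spores/mL. Compounds dissolved in DMSO at 128 µg/mL and applied on 6 mm filter-paper discs placed on chilled seeded medium. Nystatin positive control, DMSO negative control. Incubation 24–72 h at 37 °C. Inhibition zone diameter read by vernier caliper.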

Candida albicans [11] = assay: Antimicrobial activity against Candida albicans 3471 at 128 ug/disc at 37 degC after 24 to 72 hrs by agar-well diffusion assay; conditions: for zone of inhibition at 128 µg/disc: read-out: DIZ; outline: as §3
Staphylococcus aureus [12] = assay: Antimicrobial activity against Staphylococcus aureus 2079 at 35 degC after 18 to 24 hrs by NCCLS method based antimicrobial assay; conditions: for MBC: read-out: MBC99.9
Escherichia coli [13] = assay: Antimicrobial activity against Escherichia coli 2109 at 35 degC after 18 to 24 hrs by NCCLS method based antimicrobial assay; conditions: for MBC: read-out: MBC99.9
Escherichia coli [14] = assay: Antimicrobial activity against Escherichia coli 2109 at 128 ug/disc at 35 degC after 24 hrs by agar-well diffusion assay; conditions: for zone of inhibition at 128 µg/disc: Escherichia coli, 2109, 24 h, read-out: DIZ; outline: as §2

## Clc1ccc(/C(Cn2nnc3ccccc32)=N\Nc2nc(-c3ccc(Cl)cc3)cs2)cc1
Bacillus subtilis [1]
  MIC: 32 µg/mL (≈ 66.8 µM)
Bacillus subtilis [1]; read-out: MBC99.9
  MBC: 64 µg/mL (≈ 134 µM)
Pseudomonas aeruginosa [2]
  MIC: 128 µg/mL (≈ 267 µM)
  MBC: 128 µg/mL (≈ 267 µM)
Aspergillus niger [3]; Aspergillus niger, 545, 48 h
  MIC: 32 µg/mL (≈ 66.8 µM)
  MFC: 32 µg/mL (≈ 66.8 µM)
Candida albicans [4]; Candida albicans, 3471, 48 h
  MIC: 16 µg/mL (≈ 33.4 µM)
  MFC: 32 µg/mL (≈ 66.8 µM)
Aspergillus niger [5]
  Ratio: 1
Candida albicans [6]
  Ratio: 2
Staphylococcus aureus [7]
  zone of inhibition at 128 µg/disc: 27.9 mm
Bacillus subtilis [8]; Bacillus subtilis, 2250, 24 h, read-out: DIZ
  zone of inhibition at 128 µg/disc: 25.1 mm
Pseudomonas aeruginosa [9]
  zone of inhibition at 128 µg/disc: 11.3 mm
Aspergillus niger [10]
  zone of inhibition at 128 µg/disc: 18.2 mm
Candida albicans [11]
  zone of inhibition at 128 µg/disc: 21 mm
Staphylococcus aureus [12]
  MIC: 64 µg/mL (≈ 134 µM)
  MBC: 32 µg/mL (≈ 66.8 µM)
Escherichia coli [13]
  MBC99.9: inactive
  MIC: inactive

## Clc1ccc(-c2csc(N/N=C(/Cn3nnc4ccccc43)c3ccc(Br)cc3)n2)cc1
Bacillus subtilis [1]
  MBC99.9: inactive
  MIC: inactive
Pseudomonas aeruginosa [2]
  MIC: 16 µg/mL (≈ 30.5 µM)
  MBC: 32 µg/mL (≈ 61.1 µM)
Aspergillus niger [3]; Aspergillus niger, 545, 48 h
  MIC: 64 µg/mL (≈ 122 µM)
  MFC: 128 µg/mL (≈ 244 µM)
Candida albicans [4]
  MFC99.9: inactive
  MIC: inactive
Aspergillus niger [5]
  Ratio: 2
Staphylococcus aureus [7]
  diameter of the inhibition zone (DIZ): inactive
Escherichia coli [14]
  zone of inhibition at 128 µg/disc: 21.8 mm
Bacillus subtilis [8]
  diameter of the inhibition zone (DIZ): inactive
Pseudomonas aeruginosa [9]
  zone of inhibition at 128 µg/disc: 21.2 mm
Aspergillus niger [10]
  zone of inhibition at 128 µg/disc: 15.2 mm
Candida albicans [11]
  diameter of the inhibition zone (DIZ): inactive
Staphylococcus aureus [12]
  MBC99.9: inactive
  MIC: inactive
Escherichia coli [13]
  MIC: 64 µg/mL (≈ 122 µM)
  MBC: 128 µg/mL (≈ 244 µM)

## O=[N+]([O-])c1ccc(-c2csc(N/N=C(/Cn3nnc4ccccc43)c3ccc(Cl)cc3)n2)cc1
Bacillus subtilis [1]
  MBC99.9: inactive
  MIC: inactive
Pseudomonas aeruginosa [2]
  MIC: 64 µg/mL (≈ 131 µM)
  MBC: 128 µg/mL (≈ 261 µM)
Aspergillus niger [3]; Aspergillus niger, 545, 48 h
  MIC: 128 µg/mL (≈ 261 µM)
  MFC: 256 µg/mL (≈ 523 µM)
Candida albicans [4]
  MFC99.9: inactive
  MIC: inactive
Aspergillus niger [5]
  Ratio: 2
Staphylococcus aureus [7]
  diameter of the inhibition zone (DIZ): inactive
Escherichia coli [14]
  diameter of the inhibition zone (DIZ): inactive
Bacillus subtilis [8]
  diameter of the inhibition zone (DIZ): inactive
Pseudomonas aeruginosa [9]
  zone of inhibition at 128 µg/disc: 16.4 mm
Aspergillus niger [10]
  zone of inhibition at 128 µg/disc: 13.6 mm
Candida albicans [11]
  diameter of the inhibition zone (DIZ): inactive
Staphylococcus aureus [12]
  MBC99.9: inactive
  MIC: inactive
Escherichia coli [13]
  MBC99.9: inactive
  MIC: inactive

## Fc1ccc(/C(Cn2nnc3ccccc32)=N\Nc2nc(-c3ccc(Cl)cc3)cs2)cc1
Bacillus subtilis [1]
  MBC99.9: inactive
  MIC: inactive
Pseudomonas aeruginosa [2]
  MIC: 64 µg/mL (≈ 138 µM)
  MBC: 64 µg/mL (≈ 138 µM)
Aspergillus niger [3]; Aspergillus niger, 545, 48 h
  MIC: 16 µg/mL (≈ 34.6 µM)
  MFC: 16 µg/mL (≈ 34.6 µM)
Candida albicans [4]; Candida albicans, 3471, 48 h
  MIC: 16 µg/mL (≈ 34.6 µM)
  MFC: 64 µg/mL (≈ 138 µM)
Aspergillus niger [5]
  Ratio: 1
Candida albicans [6]
  Ratio: 4
Staphylococcus aureus [7]
  zone of inhibition at 128 µg/disc: 25.9 mm
Bacillus subtilis [8]
  diameter of the inhibition zone (DIZ): inactive
Pseudomonas aeruginosa [9]
  zone of inhibition at 128 µg/disc: 19.1 mm
Aspergillus niger [10]
  zone of inhibition at 128 µg/disc: 21.4 mm
Candida albicans [11]
  zone of inhibition at 128 µg/disc: 20.2 mm
Staphylococcus aureus [12]
  MIC: 32 µg/mL (≈ 69.1 µM)
  MBC: 32 µg/mL (≈ 69.1 µM)
Escherichia coli [13]
  MBC99.9: inactive
  MIC: inactive

## NYSTATIN
Aspergillus niger [3]
  MFC99.9: 32 µg/mL
  MIC: 16 µg/mL
Candida albicans [4]
  MFC99.9: 32 µg/mL
  MIC: 16 µg/mL
Aspergillus niger [5]
  Ratio: 2
Candida albicans [6]
  Ratio: 2

## FC(F)(F)c1cc(/C(Cn2nnc3ccccc32)=N\Nc2nc(-c3ccc(Cl)cc3)cs2)cc(C(F)(F)F)c1
Bacillus subtilis [1]
  MBC99.9: inactive
  MIC: inactive
Pseudomonas aeruginosa [2]
  MBC99.9: inactive
  MIC: inactive
Aspergillus niger [3]; Aspergillus niger, 545, 48 h
  MIC: 16 µg/mL (≈ 27.5 µM)
  MFC: 64 µg/mL (≈ 110 µM)
Candida albicans [4]
  MFC99.9: inactive
  MIC: inactive
Aspergillus niger [5]
  Ratio: 4
Staphylococcus aureus [7]
  diameter of the inhibition zone (DIZ): inactive
Escherichia coli [14]
  zone of inhibition at 128 µg/disc: 18.7 mm
Bacillus subtilis [8]
  diameter of the inhibition zone (DIZ): inactive
Pseudomonas aeruginosa [9]
  diameter of the inhibition zone (DIZ): inactive
Aspergillus niger [10]
  zone of inhibition at 128 µg/disc: 19.7 mm
Candida albicans [11]
  diameter of the inhibition zone (DIZ): inactive
Staphylococcus aureus [12]
  MBC99.9: inactive
  MIC: inactive
Escherichia coli [13]
  MIC: 128 µg/mL (≈ 220 µM)
  MBC: 256 µg/mL (≈ 441 µM)
